We go through eleven molecules from PMC11077555 (Chemical Science, 2024).

SMILES strings stand for the structures. Values joined by “and” are separate entries in the source; they are usually repeats but may differ in a detail not shown here. Equal values may be shown once.

Data set [1] addresses human recombinant GCPIII (Homo sapiens, UniProt Q9Y3Q0). Put plainly: Fluorescence polarization. The format is binding. Conditions: for affinity against GCPIII (in words) / Kd: off-DNA FP; for fold selectivity (fold higher dissociation constant towards GCPIII): compared to the original HIT3; for Kd: KD,GCPIII. (In fluorescence polarisation assays a small probe gives low polarisation when free and higher when bound to something large.)

Data set [2] has as its target human recombinant PSMA (Homo sapiens, UniProt Q04609). Put plainly: Fluorescence polarization. The format is binding.
The subject of data set [3] is LNCaP cells. Put plainly: Flow cytometry on LNCaP cells. The note with it: HT1080.wt as reference. The format is cell-based. The gist of the method: (§1)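 Fluorescein-conjugated test compounds were incubated with PSMA-positive cells (HT1080.hPSMA, LNCaP), with PSMA-negative HT1080.wt cells as reference. Cell-bound fluorescence was measured by flow cytometry to assess recognition of PSMA in a native cellular environment.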
(In general: A flow cytometer gives signals particle by particle.)

Data set [4] concerns HT1080.hPSMA cells. Put plainly: Flow cytometry on HT1080.hPSMA cells. The format is cell-based, human. The note with it: HT1080.hPSMA vs HT1080.wt; fluorescein-labelled compounds 50-250 nM. In a few lines:
as §1

The conditions of data set [5]: in combination with best standard of care; cited from earlier work.
In data set [6] the test system is HT1080.hPSMA tumors. Put plainly: Quantitative in vivo biodistribution in tumor-bearing mice. Details: species or system BALB/c nude mice. Conditions: 2 h after i.v., n = 3.
In data set [7] the test system is PSMA. Conditions: read-out: IC50,PSMA; cited from earlier work.

human recombinant GCPIII, sequence (Q9Y3Q0 whole entry): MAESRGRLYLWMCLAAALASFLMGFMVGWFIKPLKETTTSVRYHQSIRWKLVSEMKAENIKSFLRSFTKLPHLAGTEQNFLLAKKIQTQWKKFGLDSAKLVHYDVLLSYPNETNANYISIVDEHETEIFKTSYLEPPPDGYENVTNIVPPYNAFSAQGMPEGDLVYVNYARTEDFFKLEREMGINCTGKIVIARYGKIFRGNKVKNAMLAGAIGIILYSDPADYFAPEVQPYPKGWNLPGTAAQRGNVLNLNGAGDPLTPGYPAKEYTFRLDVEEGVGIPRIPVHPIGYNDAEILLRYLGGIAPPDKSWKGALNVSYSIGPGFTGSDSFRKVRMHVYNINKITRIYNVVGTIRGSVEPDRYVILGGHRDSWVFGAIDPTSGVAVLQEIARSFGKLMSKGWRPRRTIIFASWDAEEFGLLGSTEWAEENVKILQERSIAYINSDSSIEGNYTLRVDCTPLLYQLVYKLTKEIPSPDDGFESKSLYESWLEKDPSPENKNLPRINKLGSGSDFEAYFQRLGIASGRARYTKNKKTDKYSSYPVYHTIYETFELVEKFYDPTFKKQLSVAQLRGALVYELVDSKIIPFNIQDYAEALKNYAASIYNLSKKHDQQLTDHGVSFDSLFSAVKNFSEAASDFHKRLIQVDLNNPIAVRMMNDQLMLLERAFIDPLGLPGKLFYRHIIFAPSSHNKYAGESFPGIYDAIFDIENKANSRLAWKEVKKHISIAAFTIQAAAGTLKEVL
human recombinant PSMA, sequence (Q04609 whole entry): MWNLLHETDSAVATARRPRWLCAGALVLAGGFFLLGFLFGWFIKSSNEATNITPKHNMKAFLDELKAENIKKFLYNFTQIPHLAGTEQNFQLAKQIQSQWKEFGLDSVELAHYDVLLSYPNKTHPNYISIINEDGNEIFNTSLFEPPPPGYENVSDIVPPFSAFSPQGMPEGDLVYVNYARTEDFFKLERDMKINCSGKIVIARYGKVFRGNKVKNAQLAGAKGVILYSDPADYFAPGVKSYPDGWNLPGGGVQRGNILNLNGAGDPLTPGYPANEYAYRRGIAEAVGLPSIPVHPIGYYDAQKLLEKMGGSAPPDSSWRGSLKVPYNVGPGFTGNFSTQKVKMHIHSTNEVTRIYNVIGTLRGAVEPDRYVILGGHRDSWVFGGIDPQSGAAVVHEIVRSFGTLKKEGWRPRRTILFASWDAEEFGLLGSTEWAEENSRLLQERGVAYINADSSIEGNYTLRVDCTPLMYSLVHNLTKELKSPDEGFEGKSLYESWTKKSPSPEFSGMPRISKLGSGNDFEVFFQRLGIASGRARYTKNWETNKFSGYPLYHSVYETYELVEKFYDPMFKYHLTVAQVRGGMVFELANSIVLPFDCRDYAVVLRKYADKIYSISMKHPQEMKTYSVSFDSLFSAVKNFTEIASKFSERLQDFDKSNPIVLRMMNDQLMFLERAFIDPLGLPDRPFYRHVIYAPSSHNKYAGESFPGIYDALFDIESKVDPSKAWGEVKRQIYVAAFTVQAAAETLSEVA

As a reminder, the Kd is a measure of binding affinity in units of concentration. With `O=C(CCNS(=O)(=O)c1ccc2ccccc2c1)N[C@H]1C[C@H](C(=O)NCCOCCOCCNC(=S)Nc2ccc3c(c2)C(=O)OC32c3ccc(O)cc3Oc3cc(O)ccc32)N(C(=O)c2nn(-c3ccccc3)c(=O)[nH]c2=O)C1` [Compound 8, (2R,4S) -N-(2-(2-(2-(3-(3',6'-dihydroxy-3-oxo-3H-spiro[isobenzofuran-1,9'-xanthen]-5-yl)thioureido)ethoxy)ethoxy)ethyl)-1-(3,5-dioxo-2-phenyl-2,3,4,5-tetrahydro-1,2,4-triazine-6-carbonyl)-4-(3-(naphthalene-2-sulfonamido)propanamido)pyrrolidine-2-carboxamide], the “affinity against GCPIII (in words)” value in data set [1] is “no measurable affinity was detected”. In data set [2], the equilibrium dissociation constant (Kd) was above 10000 nM.

Take `O=C(O)CC[C@H](NC(=O)N[C@@H](CCC(=O)NCCOCCOCCNC(=S)Nc1ccc2c(c1)C(=O)OC21c2ccc(O)cc2Oc2cc(O)ccc21)C(=O)O)C(=O)O` [Compound 12]: the “binding to PSMA on cells, fluorescence shift by flow cytometry” value in data set [3] and in data set [4] was “avidly bound to PSMA” throughout.

With `O=C(O)CNC(=O)c1cc(CNC(=O)c2ccc(CNC(=O)[C@H]3C[C@H](NC(=O)CCNS(=O)(=O)c4ccc5ccccc5c4)CN3C(=O)c3nn(-c4ccccc4)c(=O)[nH]c3=O)cc2)cc(OCC(=O)N[C@@H](CCCCNC(=S)Nc2ccc3c(c2)C(=O)OC32c3ccc(O)cc3Oc3cc(O)ccc32)C(=O)O)c1` [Compound 5], the “affinity against GCPIII (in words)” value in data set [1] is listed as “no measurable affinity was detected”.

In the case of `O=C(CCNS(=O)(=O)c1ccc2ccccc2c1)N[C@H]1C[C@H](C(=O)N[C@@H](CCCCNC(=S)Nc2ccc3c(c2)C(=O)OC32c3ccc(O)cc3Oc3cc(O)ccc32)C(=O)O)N(C(=O)c2nn(-c3ccccc3)c(=O)[nH]c2=O)C1` [Compound 6], the “affinity against GCPIII (in words)” value in data set [1] is “no measurable affinity was detected”.

With `O=C(O)CNC(=O)c1cc(CNC(=O)c2ccc(CNC(=O)[C@H]3C[C@H](NC(=O)CCNS(=O)(=O)c4ccc5ccccc5c4)CN3C(=O)c3nn(-c4ccccc4)c(=O)[nH]c3=O)cc2)cc(OCC(=O)NCCOCCOCCNC(=S)Nc2ccc3c(c2)C(=O)OC32c3ccc(O)cc3Oc3cc(O)ccc32)c1` [Compound 7], in data set [1], the “affinity against GCPIII (in words)” value is listed as “no measurable affinity was detected”.

`C#CC[C@H](NC(=O)[C@@H]1C[C@@H](C2CCCCC2)CN1C(=O)CSC1CCN(C(=O)CC[C@H](NC(=O)N[C@@H](CCC(=O)O)C(=O)O)C(=O)O)CC1)C(=O)NCCOCCOCCNC(=S)Nc1ccc2c(c1)C(=O)OC21c2ccc(O)cc2Oc2cc(O)ccc21` [Compound 9]: in data set [1], the “fold selectivity (fold higher dissociation constant towards GCPIII)” value was around 40 fold. The Kd in data set [2] came to 0.9 ± 0.5 nM.

On to `O=C([O-])CN1CCN(CC(=O)[O-])CCN(CC(=O)NCC2CCC(C(=O)N[C@@H](Cc3ccc4ccccc4c3)C(=O)NCCCC[C@H](NC(=O)N[C@@H](CCC(=O)O)C(=O)O)C(=O)O)CC2)CCN(CC(=O)[O-])CC1.[177Lu+3]` (stereo partly shown) [Pluvicto™], for which, in data set [5], the overall response rate is 30% and the overall survival is 15.3 months. The “Tumor (HT1080.hPSMA) uptake” value in data set [6] (18: 1 nmol/mouse, Pluvicto 0.5 nmol/mouse, 1 MBq) is reported as 32.4 %ID/g. In data set [6], the Kidney uptake turned out to be 2.16 %ID/g and the “Tumor-to-organ ratio, Blood (T : B)” value was 2079.

Consider `N#Cc1cccc(C[C@H](NC(=O)c2nn(-c3ccccc3)c(=O)[nH]c2=O)C(=O)N[C@@H](Cc2ccc(CP(=O)(O)O)cc2)C(=O)N[C@@H](CCCCNC(=S)Nc2ccc3c(c2)C(=O)OC32c3ccc(O)cc3Oc3cc(O)ccc32)C(=O)O)c1` [Compound 1], for which the dissociation constant (Kd) is 600 ± 3 nM in data set [1] and 260 ± 5 nM in data set [2].

As for `C#CC[C@@H](NC(=O)[C@@H]1C[C@@H](C2CCCCC2)CN1C(=O)CSC1CCN(C(=O)CC[C@H](NC(=O)N[C@@H](CCC(=O)O)C(=O)O)C(=O)O)CC1)C(=O)NCCOCCOCCNC(=S)Nc1ccc2c(c1)C(=O)OC21c2ccc(O)cc2Oc2cc(O)ccc21` [Compound 10], the “fold selectivity (fold higher dissociation constant towards GCPIII)” value in data set [1] is recorded as around 40 fold. For the same molecule, in data set [2], the dissociation constant Kd is 1.3 ± 0.7 nM.

As usually defined, the IC50 is the concentration that inhibits the measured activity by half. As for `O=C(O)CC[C@H](NC(=O)N[C@@H](CCC(=O)O)C(=O)O)C(=O)O` [HIT3, (2S,2′S)-2,2′-(carbonyldiimino)dipentanedioic acid, reference compound], the 50% inhibitory concentration (IC50) in data set [7] was 47 nM. The Kd is 1.2 nM and 1 nM in data set [1]; 1 nM in data set [2].

Take `O=C(CCNS(=O)(=O)c1ccc2ccccc2c1)N[C@H]1C[C@H](C(=O)O)N(C(=O)c2nn(-c3ccccc3)c(=O)[nH]c2=O)C1` [HIT2]: the “binding to PSMA on cells, fluorescence shift by flow cytometry” value in data set [4] is “not able to interact with PSMA on tumor cells”.
